Assay results published in ChEMBL document CHEMBL4765236, “Insights into the Antimicrobial Activity and Cytotoxicity of Engineered α-Helical Peptide Amphiphiles” (J Med Chem, 2016).

What was measured:
[1] = tested on: Escherichia coli; test: Antibacterial activity against Escherichia coli ATCC 25922 assessed as bacterial growth inhibition incubated for 18 to 24 hrs by microtiter broth dilution method; format: functional; conditions: time 18-24 hrs
Summary of the method: (§1)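 Log-phase cells (grown overnight at 37 °C, subcultured in MHB) diluted to 10^5 CFU/mL in MHB and mixed 1:1 with serial peptide dilutions prepared in 0.01% acetic acid/0.2% BSA. Incubated 37 °C for 18-24 h. MIC is the lowest concentration giving no growth by OD492. Reported as the average of 3-5 independent experiments.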

[2] = tested on: Salmonella paratyphi; test: Antibacterial activity against Salmonella paratyphi C CICC 21512 assessed as bacterial growth inhibition incubated for 18 to 24 hrs by microtiter broth dilution method; format: functional; conditions: Salmonella enterica, time 18-24 hrs
Summary of the method: (§2)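 Log-phase bacteria grown at 37 °C in MHB, diluted to 10^5 CFU/mL, mixed 1:1 with serial peptide dilutions (peptide diluted in 0.01% acetic acid, 0.2% BSA); 37 °C for 18-24 h. MIC read by OD492 as lowest concentration giving no growth; mean of 3-5 independent experiments.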

[3] = tested on: Shigella flexneri; test: Antibacterial activity against Shigella flexneri CMCC 51571 assessed as bacterial growth inhibition incubated for 18 to 24 hrs by microtiter broth dilution method; format: functional; conditions: time 18-24 hrs; summary of the method: as §1
[4] = tested on: Salmonella enteritidis; test: Antibacterial activity against Salmonella enteritidis CICC 21527 assessed as bacterial growth inhibition incubated for 18 to 24 hrs by microtiter broth dilution method; format: functional, Salmonella enterica subsp. enterica serovar Enteritidis; conditions: Salmonella enterica, time 18-24 hrs; summary of the method: as §1
[5] = tested on: Staphylococcus aureus; test: Antibacterial activity against Staphylococcus aureus ATCC 29213 assessed as bacterial growth inhibition incubated for 18 to 24 hrs by microtiter broth dilution method; format: functional; conditions: time 18-24 hrs; summary of the method: as §1
[6] = tested on: Staphylococcus aureus; test: Antibacterial activity against Staphylococcus aureus GIM 1.160 assessed as bacterial growth inhibition incubated for 18 to 24 hrs by microtiter broth dilution method; format: functional; conditions: time 18-24 hrs; summary of the method: as §1
[7] = tested on: Listeria monocytogenes; test: Antibacterial activity against Listeria monocytogenes CICC 21662 assessed as bacterial growth inhibition incubated for 18 to 24 hrs by microtiter broth dilution method; format: functional; conditions: time 18-24 hrs; summary of the method: as §1
[8] = tested on: Listeria monocytogenes; test: Antibacterial activity against Listeria monocytogenes CICC 21633 assessed as bacterial growth inhibition incubated for 18 to 24 hrs by microtiter broth dilution method; format: functional; conditions: time 18-24 hrs; summary of the method: as §1
[9] = tested on: Bacillus cereus; test: Antibacterial activity against Bacillus cereus CMCC 63301 assessed as bacterial growth inhibition incubated for 18 to 24 hrs by microtiter broth dilution method; format: functional; conditions: time 18-24 hrs; summary of the method: as §1
[10] = tested on: Micrococcus luteus; test: Antibacterial activity against Micrococcus luteus CMCC 28001 assessed as bacterial growth inhibition incubated for 18 to 24 hrs by microtiter broth dilution method; format: functional; conditions: time 18-24 hrs; summary of the method: as §1
[11] = tested on: Bacillus pumilus; test: Antibacterial activity against Bacillus pumilus CMCC 63202 assessed as bacterial growth inhibition incubated for 18 to 24 hrs by microtiter broth dilution method; format: functional; conditions: time 18-24 hrs; summary of the method: as §1
[12] = tested on: Staphylococcus aureus; test: Antibacterial activity against methicillin resistant Staphylococcus aureus ATCC 43300 assessed as bacterial growth inhibition incubated for 18 to 24 hrs by microtiter broth dilution method; format: functional; conditions: time 18-24 hrs; summary of the method: as §2
[13] = tested on: Erythrocyte; test: Hemolytic activity against human red blood cells assessed as concentration required to cause 10% hemoglobin release measured after 1 hr by microplate reader analysis; format: ADME, cell-based
Summary of the method: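 Fresh heparinized human RBCs washed three times in 10 mM PBS pH 7.4 and resuspended to about 1% (v/v) (5.4 × 10^8 cells/mL). Mixed 1:1 with peptide in PBS for 1 h at 37 °C, then centrifuged. Supernatant hemoglobin read at A540. PBS set as 0% and 0.1% Triton X-100 as 100% hemolysis. MHC is the concentration causing 10% hemolysis.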

[14] = Therapeutic index, ratio of MHC10 for human RBC to geometric mean of peptide MIC for Escherichia coli O157:H7 CICC 21530; format: toxicity; conditions: human red blood cells (RBC), pooled result: one value given for 11 cell lines, strains, targets or settings, read-out: TI
Summary of the method: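 Therapeutic index = MHC (peptide concentration giving 10% hemolysis of human RBCs, 1 h, 37 °C, A540) divided by geometric mean of MICs from broth microdilution (10^5 CFU/mL in MHB, 37 °C, 18-24 h, OD492).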

[15] = tested on: RAW264.7; test: Cytotoxicity against mouse RAW264.7 cells assessed as increase in cell viability at 64 uM incubated for 24 hrs by MTT assay relative to control; format: cell-based; conditions: raw264.7, 24 h
Summary of the method: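 RAW264.7 macrophages were grown in DMEM with 10% FBS, 2 mM glutamine and penicillin/streptomycin at 37 °C in 5% CO2. Cells seeded at 1.0-2.0 × 10^4 per well and treated with peptide (final 0.25-64 µM) for 24 h at 37 °C. MTT at 0.5 mg/mL added for 4 h, formazan dissolved in DMSO, read at 570 nm.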

[16] = tested on: Escherichia coli; test: Antibacterial activity against Escherichia coli O157:H7 CICC 21530 assessed as bacterial growth inhibition incubated for 18 to 24 hrs in presence of 4.5 mM KCl by microtiter broth dilution method (reference value: 0.85 to > 71.5 uM); format: functional; conditions: time 18-24 hrs
[17] = tested on: Cell membrane; test: Induction of outer membrane permeabilization in Escherichia coli O157:H7 CICC 21530 assessed as increase in fluorescence intensity by NPN-dye based fluorescence assay; format: subcellular; conditions: dose 0.625-7.5 µM
[18] = tested on: RAW264.7; test: Antiinflammatory activity against mouse RAW264.7 cells assessed as inhibition of LPS-induced nitric oxide production measured after 24 hrs by Griess reagent based ELISA; format: functional, cell-based; conditions: dose 0.5-64 µM
Summary of the method: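 RAW264.7 cells plated at 1-2 × 10^5 cells/mL and stimulated with 500 ng/mL LPS with or without peptide (0.5-64 µM) for 24 h at 37 °C. Controls were untreated cells and LPS alone. TNF-α in the supernatant measured by ELISA. NO measured by Griess reagent (1% sulfanilamide, 0.1% naphthylethylenediamine, 5% phosphoric acid).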

[19] = tested on: HepG2; test: Cytotoxicity against human HepG2 cells assessed as reduction in cell viability incubated for 24 hrs by MTT assay; format: functional, cell-based
Summary of the method: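 HepG2 survival measured by MTT assay over a peptide range of 0.25-64 µM.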

[20] = tested on: Staphylococcus aureus; test: Antibacterial activity against Staphylococcus aureus ATCC 29213 assessed as bacterial growth inhibition incubated for 18 to 24 hrs in presence of 150 mM NaCl by microtiter broth dilution method (reference value: 0.43 to > 71.5 uM); format: functional; conditions: time 18-24 hrs
[21] = tested on: Staphylococcus aureus; test: Antibacterial activity against Staphylococcus aureus ATCC 29213 assessed as bacterial growth inhibition incubated for 18 to 24 hrs in presence of 4.5 mM KCl by microtiter broth dilution method (reference value: 0.43 to > 71.5 uM); format: functional; conditions: time 18-24 hrs
[22] = tested on: Staphylococcus aureus; test: Antibacterial activity against Staphylococcus aureus ATCC 29213 assessed as bacterial growth inhibition incubated for 18 to 24 hrs in presence of 2 mM CaCl2 by microtiter broth dilution method (reference value: 0.43 to > 71.5 uM); format: functional; conditions: time 18-24 hrs
[23] = tested on: Staphylococcus aureus; test: Bactericidal activity against Staphylococcus aureus ATCC 29213 assessed as bacterial killing at 1 times MIC by time kill assay; format: functional, organism-based; conditions: time 1085.0 min, TDE = time-dependent effect
Summary of the method: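 Log-phase S. aureus 29213 exposed to peptide at 1 × MIC in 10 mM PBS pH 7.4 at 37 °C for 0-90 min. Aliquots taken at fixed intervals, diluted and plated on nutrient agar, and colonies counted after 18 h at 37 °C. Average of three independent assays.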

Substance	MIC [1] [µM]	MIC [2] [µM]	MIC [3] [µM]	MIC [4] [µM]	MIC [5] [µM]	MIC [6] [µM]	MIC [7] [µM]	MIC [8] [µM]	MIC [9] [µM]	MIC [10] [µM]	MIC [11] [µM]	MIC [12] [µM]	MHC10 [13] [µM]	selectivity ratio [14]	Activity [15] [%]	MIC [16] [µM]	Activity [18]	Activity [19]	MIC [20] [µM]	MIC [21] [µM]	further results
H-WGRAFRRLVRRLARGLRR-NH2	27.9	3.49	3.49	> 55.8	3.49	1.74	1.74	1.74	55.8	27.9	55.8	6.97	> 55.78	10.3	64.79	3.49	Dose-dependent effect	Dose-dependent effect	6.97	0.87	Activity [17]: Dose-dependent effect; MIC [22]: 3.49 µM; Activity [23]: Tde
H-WLRAFRRLVRRLARGLRR-NH2	1.7	0.43	0.43	6.81	0.43	0.43	0.21	0.21	0.85	0.43	0.85	0.85	27.22	20.5	40.73	0.85	Dose-dependent effect	Dose-dependent effect	1.7	0.21	Activity [17]: Dose-dependent effect; IC50 ([19]; HepG2, 24 h): 32 µM; MIC [22]: 0.43 µM; Activity [23]: Tde
H-WGRAFSRGVRRLARGGRG-NH2	31.8	15.9	15.9	> 63.5	31.8	15.9	15.9	31.8	> 63.5	> 63.5	> 63.5	> 63.5	> 63.54	4.26	85.48	3.97	Dose-dependent effect	Dose-dependent effect	> 63.5	> 63.5	Activity [17]: Dose-dependent effect; MIC [22]: > 63.5 µM; Activity [23]: Tde
H-WGRAFRRGVRRLARGGRR-NH2	14.7	7.33	7.33	> 58.6	14.7	7.33	7.33	7.33	14.7	7.33	> 58.6	14.7	> 58.64	7.51	74.8	3.67	Dose-dependent effect	Dose-dependent effect	14.7	7.33	Activity [17]: Dose-dependent effect; MIC [22]: 7.33 µM; Activity [23]: Tde
H-WGRAFSAGVHRLARGGRG-NH2	> 67	> 67	> 67	> 67	> 67	> 67	33.5	67	> 67	> 67	> 67	> 67	> 67.01	1.55	87.22	4.19	Dose-dependent effect	Dose-dependent effect	> 67	> 67	Activity [17]: Dose-dependent effect; MIC [22]: > 67 µM; Activity [23]: Tde
H-WGRAFSAGVHRLANGGNG-NH2	> 70.1	> 70.1	> 70.1	> 70.1	> 70.1	70.1	> 70.1	> 70.1	> 70.1	> 70.1	> 70.1	> 70.1	> 70.09	1	77.58	> 70.1	Dose-dependent effect	Dose-dependent effect	> 70.1	> 70.1	Activity [17]: Dose-dependent effect; MIC [22]: > 70.1 µM; Activity [23]: Tde
H-WGEAFSAGVHRLANGGNG-NH2	> 71.2	> 71.2	> 71.2	> 71.2	> 71.2	> 71.2	> 71.2	> 71.2	> 71.2	> 71.2	> 71.2	> 71.2	> 71.15	1	73.62	> 71.2	Dose-dependent effect	Dose-dependent effect	> 71.2	> 71.2	MIC [22]: > 71.2 µM; Activity [23]: Tde
H-WLRAFRRLVRRLARLLRR-NH2	13.3	6.65	1.66	> 53.2	6.65	1.66	3.32	3.32	53.2	13.3	26.6	3.32	53.18	4.83	48.25	1.66	Dose-dependent effect	Dose-dependent effect	26.6	1.66	Activity [17]: Dose-dependent effect; MIC [22]: 13.3 µM; Activity [23]: Tde
